# Experimental data reported in ChEMBL document CHEMBL4602675, “The Marine Natural Product Manzamine A Inhibits Cervical Cancer by Targeting the SIX1 Protein” (J Nat Prod, 2020).
# Active and inactive are the calls of the source. No cut-off for these calls is given here.
# What was measured:
# [1] = system: HeLa; assay: Induction of apoptosis in human HeLa cells assessed as apoptotic cells at 4 uM after 48 hrs by Annexin V-FITC/PI double staining based flow cytometric analysis (reference value: 19.3%); format: functional
# [2] = system: HeLa; assay: Induction of apoptosis in human HeLa cells assessed as viable cells at 4 uM after 48 hrs by Annexin V-FITC/PI double staining based flow cytometric analysis (reference value: 80.7%); format: functional; conditions: read-out: Activity
# [3] = system: C-33-A; assay: Cell cycle arrest in human C33A cells assessed as accumulation at G2/M phase at 4 uM after 48 hrs by propidium iodide staining based flow cytometric analysis (reference value: 26.7%); format: functional
# Outline: (§1)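 Cells in DMEM/10% FBS at 37 °C, 5% CO2 were given 4 μM for 24, 48 or 72 h, with DMSO as control. After trypsinization they were fixed in chilled 70% ethanol on ice for 30 min, treated with RNase A (1 mg/mL) for 30 min at room temperature, and stained with PI (20 μg/mL). At least 10 000 events were read by flow cytometry to give sub-G1, G0/G1, S and G2/M fractions; mean ± SEM.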
# [4] = system: SiHa; assay: Cell cycle arrest in human SiHa cells assessed as accumulation at G0/G1 phase at 4 uM after 48 hrs by propidium iodide staining based flow cytometric analysis (reference value: 72.7%); format: functional; outline: as §1
# [5] = system: C-33-A; assay: Cell cycle arrest in human C33A cells assessed as accumulation at G2/M phase at 4 uM after 72 hrs by propidium iodide staining based flow cytometric analysis (reference value: 25.2%); format: functional; outline: as §1
# [6] = molecular target: T1, Homeobox protein SIX1 (Homo sapiens) (UniProt Q15475); assay: Potency index, ratio for inhibition activity of apigenin to test compound for inhibition of SIX1 in human HeLa cells after 48 hrs by Western blot analysis; format: cell-based
# T1 sequence (whole entry): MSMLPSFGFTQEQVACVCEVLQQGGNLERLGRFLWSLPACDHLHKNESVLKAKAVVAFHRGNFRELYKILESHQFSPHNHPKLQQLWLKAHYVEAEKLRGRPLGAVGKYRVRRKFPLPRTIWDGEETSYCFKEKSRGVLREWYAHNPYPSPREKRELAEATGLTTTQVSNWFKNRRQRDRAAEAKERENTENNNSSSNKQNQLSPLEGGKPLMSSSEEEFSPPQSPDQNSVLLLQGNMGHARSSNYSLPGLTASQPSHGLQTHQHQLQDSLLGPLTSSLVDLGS
# Outline: (§2)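 Cells plated at 1 × 10^6 per 100 mm dish and treated next day for 48 h with test compound (2 or 4 μM) or apigenin (10, 20 or 40 μM). RIPA lysates with protease inhibitors; equal protein loaded for SDS-PAGE, then PVDF transfer. Blocked in 5% milk/TBST (3% BSA for CK2α); anti-SIX1 or anti-CK2α 1:500, HRP secondary 1:2000; chemiluminescent detection.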
# [7] = system: HeLa; assay: Induction of apoptosis in human HeLa cells assessed as late apoptotic cells at 4 uM after 48 hrs by Annexin V-FITC/PI double staining based flow cytometric analysis (reference value: 4.4%); format: functional
# [8] = system: C-33-A; assay: Cell cycle arrest in human C33A cells assessed as increase in p21 protein expression at 2 to 4 uM after 48 hr by Western lot analysis; format: functional, cell-based
# Outline: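 Western blot. 1 × 10^6 cells were seeded per 100 mm dish and exposed the next day to 2 or 4 μM for 48 h. Cells were trypsinized and lysed in RIPA buffer with protease inhibitors. Equal protein was run on SDS-PAGE and transferred to PVDF, which was blocked in 5% milk/TBST. Anti-p53 and anti-p21 (also GAPDH) were used at 1:500 and HRP secondary at 1:2000; chemiluminescent detection.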
# [9] = molecular target: Casein kinase II subunit alpha (Homo sapiens) (UniProt P68400); assay: Potency index, ratio for inhibition activity of apigenin to test compound for inhibition of CK2alpha in human SiHa cells after 48 hrs by Western blot analysis; format: cell-based; outline: as §2
# Chain of Casein kinase II subunit alpha (Homo sapiens) (P68400 whole entry, looked up): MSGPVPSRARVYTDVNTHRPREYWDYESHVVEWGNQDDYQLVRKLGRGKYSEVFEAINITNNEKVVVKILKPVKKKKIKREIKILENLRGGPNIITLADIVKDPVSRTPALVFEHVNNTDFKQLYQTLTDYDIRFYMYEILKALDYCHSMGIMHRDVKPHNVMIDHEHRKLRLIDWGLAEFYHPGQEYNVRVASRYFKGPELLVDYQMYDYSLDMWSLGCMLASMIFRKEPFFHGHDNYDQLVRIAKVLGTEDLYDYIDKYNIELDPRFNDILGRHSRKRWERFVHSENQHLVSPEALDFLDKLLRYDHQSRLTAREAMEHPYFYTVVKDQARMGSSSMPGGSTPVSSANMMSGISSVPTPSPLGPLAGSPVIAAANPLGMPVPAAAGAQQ
# [10] = molecular target: T1, Homeobox protein SIX1 (Homo sapiens); assay: Inhibition of SIX1 in human SiHa cells at 2 to 4 uM after 48 hrs by Western blot analysis; format: cell-based
# Outline: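 SiHa cells in DMEM with 10% FBS were seeded at 1 × 10^6 per 100 mm dish and treated the next day at 2 or 4 μM for 48 h. Lysis was in RIPA buffer with protease inhibitors. Equal protein was run on SDS-PAGE and transferred to PVDF, blocked in 5% milk/TBST, probed with anti-SIX1 (1:500) then HRP secondary (1:2000), and detected by chemiluminescence.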
# [11] = system: Ca-Ski; assay: Cell cycle arrest in human CaSki cells assessed as increase in accumulation at G0/G1 phase at 4 uM incubated for 24 hrs by propidium iodide staining based flow cytometric analysis; format: functional; outline: as §1
# [12] = system: C-33-A; assay: Induction of apoptosis in human C33A cells assessed as viable cells at 4 uM after 48 hrs by Annexin V-FITC/PI double staining based flow cytometric analysis (reference value: 82.8%); format: functional; conditions: read-out: Activity
# [13] = system: Ca-Ski; assay: Effect on total-Rb in human CaSki cells assessed decrease in Rb protein level at 2 to 4 uM after 48 hrs by Western blot analysis; format: ADME, cell-based
# Outline: (§3)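 Cells were seeded at 1 × 10^6 per 100 mm dish and treated next day with 2 or 4 μM for 48 h. They were trypsinised, PBS-washed and lysed in RIPA with protease inhibitors. Equal protein was run on SDS-PAGE and transferred to PVDF. Primary antibodies were used at 1:500, with BSA 3% for blocking and antibodies for CK2α, Rb and pRb, otherwise 5% milk in TBST. HRP secondary at 1:2000, chemiluminescence detection.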
# [14] = system: SiHa; assay: Induction of apoptosis in human SiHa cells assessed as late apoptotic cells at 4 uM after 48 hrs by Annexin V-FITC/PI double staining based flow cytometric analysis (reference value: 2.3%); format: functional
# [15] = system: HeLa; assay: Induction of apoptosis in human HeLa cells assessed as early apoptotic cells at 4 uM after 48 hrs by Annexin V-FITC/PI double staining based flow cytometric analysis (reference value: 10.7%); format: functional
# [16] = system: Ca-Ski; assay: Cell cycle arrest in human CaSki cells assessed as accumulation at G2/M phase at 4 uM after 48 hrs by propidium iodide staining based flow cytometric analysis (reference value: 29.5%); format: functional; outline: as §1
# [17] = system: Ca-Ski; assay: Cell cycle arrest in human CaSki cells assessed as accumulation at G2/M phase at 4 uM after 24 hrs by propidium iodide staining based flow cytometric analysis (reference value: 27.4%); format: functional; outline: as §1
# [18] = system: Ca-Ski; assay: Antiproliferative activity against human CaSki cells assessed as reduction in cell viability after 48 hrs by CellTiter-Glo assay; format: functional, cell-based
# Outline: (§4)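 ATP-based luminescent viability readout. Cells were grown in DMEM with 10% FBS, 2 mM L-glutamine and penicillin-streptomycin at 37 °C, 5% CO2. 2 × 10^4 cells/well were seeded, then exposed the next day to 0–40 μM for 24, 48 or 72 h. % viability = 100 × treated/control. IC50 was fitted from a sigmoid dose-response curve. Run at least three times in quadruplicate; mean ± SEM.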
# [19] = system: HeLa; assay: Cell cycle arrest in human HeLa cells assessed as accumulation at G2/M phase at 4 uM after 48 hrs by propidium iodide staining based flow cytometric analysis (reference value: 16.2%); format: functional
# [20] = system: Ca-Ski; assay: Antiproliferative activity against human CaSki cells assessed as reduction in cell viability after 24 hrs by CellTiter-Glo assay; format: functional, cell-based; outline: as §4
# [21] = molecular target: Casein kinase II subunit alpha (Homo sapiens) (UniProt P68400); assay: Inhibition of CK2alpha in human CaSki cells at 2 to 4 uM after 48 hrs by Western blot analysis; format: cell-based; conditions: Ca-Ski; outline: as §3
structure (smiles),measurement,setting,value
O[C@]12C=C(c3nccc4c3[nH]c3ccccc34)[C@@H]3CCN(CCCC/C=C\CC1)C[C@@]31C[C@@H]3/C=C\CCCCN3[C@H]12 [MANZAMINE A],Activity,[1],75.9%
same,viability at 4 µM,[2],24.1%
same,Activity,[3],18.3%
same,Activity,[4],86.4%
same,Activity,[5],19.3%
same,Ratio,[6],10
same,Activity,[7],14.1%
same,Activity,[8],inactive
same,Ratio,[9],10
same,inhibition,[10],Active
same,fold change (FC),[11],1.4
same,viability at 4 µM,[12],63.6%
same,Activity,[13],Toxic
same,Activity,[14],4.2%
same,Activity,[15],59%
same,Activity,[16],10.1%
same,Activity,[17],15.2%
same,IC50,[18],19.9 µM
same,Activity,[19],20.8%
same,IC50,[20],33.6 µM
same,inhibition,[21],Active
